Screening results deposited in PubChem by several laboratories.
CHOP inh: blocks CHOP induction under ER stress | CHO-K1 CHOP-promoter luciferase, tunicamycin-induced, 15-18 h | inhibition, % at 10 µM | 220,000 compounds, 3.8% hits;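 active = compounds that reduced the stress-induced luciferase reporter signal by more than about 70% of percent inhibition, limit read from the data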;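 also: 0% = tunicamycin plus vehicle and 100% = wells without tunicamycin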
S1P3 antag: blocks the human S1P3 receptor; Q99500; CHO S1P3 NFAT-BLA reporter, FRET fluorescence, antagonist mode; inhibition, % at 4.98 µM; 170,000 compounds, 0.27% hits;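 active = inhibition above the plate cutoff, the mean inhibition of test wells on that plate plus 3 SD, cut at about 28% in these data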;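 also: cells challenged with S1P at its EC80 of 0.8 µM; blue over green emission ratio from cleaved BLA substrate after 4 h stimulation; 0% = S1P-stimulated wells and 100% = unstimulated DMSO-only wells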
Hsp70 act: transcriptional activators of Hsp70. HeLa Hsp70 promoter luciferase reporter, luminescence; scaled: vehicle 0, proteasome-inhibitor control 100%. activation, % at 10 µM. 200,000 compounds, 0.04% hits;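 active = activation above the mean across all tested compounds plus 3 SD, cutoff set per campaign, cut at about 5.5% in these data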;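 also: 100% = MG132 at 30 µM as the positive control and 0% = DMSO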
MDM2 E3 inh: Mdm2 E3 ligase (human) inhibition. Q00987. cell-based MDM2 ubiquitination luciferase reporter, 2 h; 0 = plate control, 100 = twice control, blank-subtracted. signal enhancement, % at 5 µM. 210,000 compounds, 0.11% hits;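 active = signal enhancement of 30% or more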;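 also: luminescence tracks abundance of the self-degrading MDM2-luciferase fusion protein; higher signal means inhibition of MDM2 E3 ligase activity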
Target sequence (Q00987 whole entry, looked up, the tested form may be a part): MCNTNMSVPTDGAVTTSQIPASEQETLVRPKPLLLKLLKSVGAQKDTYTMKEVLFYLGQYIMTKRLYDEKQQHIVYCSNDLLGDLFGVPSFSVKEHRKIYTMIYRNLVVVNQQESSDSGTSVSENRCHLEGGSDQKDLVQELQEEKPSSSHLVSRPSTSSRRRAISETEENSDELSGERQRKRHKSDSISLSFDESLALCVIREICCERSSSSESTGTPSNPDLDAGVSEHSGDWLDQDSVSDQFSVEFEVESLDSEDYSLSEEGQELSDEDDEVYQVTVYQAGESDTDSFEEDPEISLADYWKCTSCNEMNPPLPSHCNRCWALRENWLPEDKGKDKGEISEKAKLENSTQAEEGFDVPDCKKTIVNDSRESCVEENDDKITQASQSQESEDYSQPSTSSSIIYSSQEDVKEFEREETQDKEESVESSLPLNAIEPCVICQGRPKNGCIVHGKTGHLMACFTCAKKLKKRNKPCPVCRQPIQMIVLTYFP
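Assay system: stable mammalian line carrying autodegrading MDM2–luciferase fusion reporter; Input: 2000 cells in each well; Compound dosing: single-point 5 µM; Schedule: 2 h compound exposure at 37 °C; Signal: SteadyLite luciferase luminescence after 15 min room-temperature reagent incubation; Evaluation: % luminescence enhancement versus blank-corrected plate control mean; Benchmarks: plate controls and plate blanks.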
Numbers without * were called inactive; . = no result given. Most compounds without a hit are left out; they make up all but 4% or so of the library.

SMILES	CHOP inh	S1P3 antag	Hsp70 act	MDM2 E3 inh
CCC(C)NS(=O)(=O)c1ccc(NS(=O)(=O)c2ccc(F)cc2)cc1 (stereo unspecified)	-10	.	0	-9
Cc1nn(C(=O)c2ccco2)c(C)c1Sc1ccc([N+](=O)[O-])cc1	62	.	0	-3
S=C(NCCC(c1ccccc1)c1ccccc1)Nc1ccccc1Cl	-1	.	0	-9
COc1ccc([N+](=O)[O-])cc1NC(=O)C(C)N(C)Cc1ccc(Br)cc1 (stereo unspecified)	70*	0	0	-1
COc1cccc(OCC(=O)NNC(=O)c2ccc(-c3ccccc3)cc2)c1	80*	.	0	-1
Cc1ccc(C(=O)NCCSc2ccc(Cl)cc2)cc1S(=O)(=O)Nc1ccccc1	79*	.	0	-5
O=C(c1cc2ccccc2o1)N1CCN(c2ccccc2Cl)CC1	82*	15	0	-20
Oc1ccc(-c2nc3c4c(ncn3n2)-c2ccccc2CC42CCCC2)cc1	106*	-5	0	-8
COc1ccc(S(=O)(=O)Nc2ccccc2-c2nnn(CC(=O)Nc3ccccc3OC)n2)cc1	76*	3	-1	-2
COc1ccc(/C=N/Nc2ccc(C(F)(F)F)cc2[N+](=O)[O-])cc1O	76*	-6	0	.
CSc1nnc(NC(=O)c2cc(=O)c3cc(C)cc(C)c3o2)s1	-3	-1	.	-11
CC(C)(C)C1=NN(C(=O)c2ccccc2)C(O)(C(C)(C)C)C1 (stereo unspecified)	59	.	-1	-9
O=C(CCC1CCCCC1)NCc1ccncc1	56	82*	0	-22
COc1ccc(NS(=O)(=O)c2ccc(-c3n[nH]c(=S)n3Cc3ccccc3)cc2)cc1	-4	-13	.	3
COC(=O)c1sccc1NC(=S)N1CCC(C)CC1	61	.	0	6
CC(C)CN(CCNC(=O)CC1Oc2ccccc2NC1=O)CC(C)C (stereo unspecified)	72*	-23	0	-12
CCn1cc(Br)c(-c2nc3ccccc3c(=O)n2N)n1	90*	-10	0	-10
COc1cccc(/C=N/NC(=O)c2[nH]c(C)c(C(=O)N/N=C/c3cccc(OC)c3)c2C)c1	24	5	0	36*
Cc1cc(C)nc(-n2nc(C)c(Br)c2Nc2ccc(Br)cc2)n1	77*	.	0	-6
COc1ccc(Nc2ncc(C(=O)N3CCN(Cc4ccccc4)CC3)c3ccccc23)cc1	29	.	0	-8
O=C(Nc1ccc(N2CCOCC2)c(F)c1)c1ccncc1	-29	-16	0	8
COc1cc2c(cc1NC(=O)CSc1ccc(C)cc1)oc1ccccc12	-12	.	0	-3
Cc1ccc2nc(Cl)c(C#N)cc2c1	25	-4	2	6
S=C(Nc1ccc(Nc2ccccc2)cc1)NC1CCCCCC1	80*	-24	0	-14
CCOc1nc(C)ccc1-c1noc(-c2ccccc2OC)n1	72*	.	0	-14
SMILES	CHOP inh	S1P3 antag	Hsp70 act	MDM2 E3 inh
CCCC(=O)n1nc(-c2cccnc2)nc1NCc1ccccc1	70*	8	0	14
COc1ccc(C(=O)Nc2ccc(Cl)cc2C(=O)NCc2ccco2)cc1	7	.	0	-7
Cc1cccc(C)c1NC(=O)C1c2cccc[n+]2CC(=O)N1Cc1cccs1 (stereo unspecified)	-8	1	0	-6
CCOc1ccc(OCCSc2nc3ccccc3o2)cc1	77*	.	0	5
COc1ccc(CCNc2cc(N3CCN(C(=O)c4ccc(C)cc4)CC3)ccc2[N+](=O)[O-])cc1OC	79*	4	0	-57
Cc1cc(NC(=O)CSc2nc3ccccc3c(=O)n2-c2ccccc2)no1	39	.	0	-8
CC(=O)c1cccc(NS(=O)(=O)c2ccc(N/C=C\C(=O)c3ccc(F)cc3)cc2)c1	84*	.	0	10
Cc1ccccc1N=C(NOCc1ccc(Cl)cc1Cl)c1nonc1N	85*	.	1	-17
S=C(NCCc1ccccc1)N1CCN(Cc2ccc(Cl)c(Cl)c2)CC1	52	-7	0	-17
CCOC(=O)C(=Cc1cc(=O)c(OC)co1)C(=O)OCC	109*	11	0	2
Cc1[nH]n(C)c(=O)c1C(=O)c1c(-c2ccccc2Cl)noc1C	-4	4	.	-10
S=C(NCc1ccco1)N1CCC(c2nc3ccccc3o2)CC1	31	7	0	-20
CC(=O)Nc1sc(N/N=C\c2cccc(Cl)c2)nc1-c1cccs1	96*	-3	0	-15
O=C(O)CCNC1C=CS(=O)(=O)C1 (stereo unspecified)	1	-15	0	-3
COc1cc(SC#N)ccc1N=Cc1c(C)[nH]n(-c2ccc(Cl)cc2)c1=O	104*	.	0	5
